Experimental data taken from PMC2172527 (The Journal of Cell Biology, 2004).
“Also recorded” adds a separate entry of the source. Ends that are not written are not given here.

B1: GST-talin head: human talin 2 head (aa 1–438) expressed as GST fusion protein (protein)
chain: MVALSLKICVRHCNVVKTMQFEPSTAVYDACRVIRERVPEAQTGQASDYGLFLSDEDPRKGIWLEAGRTLDYYMLRNGDILEYKKKQRPQKIRMLDGSVKTVMVDDSKTVGELLVTICSRIGITNYEEYSLIQETIEEKKEEGTGTLKKDRTLLRDERKMEKLKAKLHTDDDLNWLDHSRTFREQGVDENETLLLRRKFFYSDQNVDSRDPVQLNLLYVQARDDILNGSHPVSFEKACEFGGFQAQIQFGPHVEHKHKPGFLDLKEFLPKEYIKQRGAEKRIFQEHKNCGEMSEIEAKVKYVKLARSLRTYGVSFFLVKEKMKGKNKLVPRLLGITKDSVMRVDEKTKEVLQEWPLTTVKRWAASPKSFTLDFGEYQESYYSVQTTEGEQISQLIAGYIDIILKKKQSKDRFGLEGDEESTMLEESVSPKKSTILQQQ
modifications: left off: GST, end not stated, kept

How the values were obtained:
talin = assay: GST-PIPKIγ tail pull-down, rat brain extract; assay type: binding; conditions: rat brain protein extracts; Western blot and Coomassie blue, Fig. 1 A, B
Procedure, shortened: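 Bait: human PIPKIγ tail (aa 635–662) expressed as a GST fusion and purified, with GST alone as control. Used for affinity pull-down from lamprey spinal cord or rat brain extracts. Bound proteins were run on protein gels, then Coomassie blue stained or Western blotted with anti-talin antibody TD77.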

[1] = tested on: lamprey reticulospinal synapses; assay: EM of stimulated synapses in microinjected axons; assay type: cell-based, lamprey (Ichthyomyzon unicuspis); conditions: GST-talin head-injected axons, estimated 0.5–2.5 μM; Fig. 5
[2] = molecular target: PIPKIγ (90-kD protein doublet); assay: GST-talin head pull-down, lamprey extract; assay type: binding; conditions: Western blot with anti-PIPKIγ antibody, Fig. 1 E
Procedure, shortened: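 Bait: human talin 2 head (aa 1–438) expressed as a GST fusion and purified, with GST alone as control. Used for affinity purification from lamprey extract alongside a load lane. Eluates were Western blotted with an in-house anti-PIPKIγ antibody to detect the 90-kD doublet.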

Molecule	affinity purification of talin (in words) (talin)	clathrin-mediated endocytosis at stimulated synapses (in words) [1]	affinity purification of PIPKIγ 90-kD doublet (in words) [2]
GST-PIPKIγ tail: GST fusion protein of human PIPKIγ tail (aa 635–662), the 28-aa COOH-terminal tail ({GST}-ATDIYFPTDERSWVYSPLHYSAQAPPAS)	purification of the upper talin band; also recorded: Talin was the only major band retained	–	–
B1	–	a perturbation of clathrin-mediated endocytosis at synapses similar to that observed with PIPK pep	specifically affinity purified
